Test results published in ChEMBL document CHEMBL1143373, “Novel 6-methanesulfonamide-3,4-methylenedioxyphenyl-N-acylhydrazones: orally effective anti-inflammatory drug candidates” (Bioorg Med Chem, 2009).
Blank lines part the entries; values can stand above or below the compound they belong to. Calls of active or inactive are those of the source.

Columns and labels:
Rattus norvegicus [1] = experiment: Antiinflammatory activity in Wistar rat assessed as inhibition of carrageenan-induced paw edema volume at 300 umol/kg, po administered 1 hrs prior to carrageenan challenge measured after 3 hrs; format: functional; set-up: scale not given: the % may be the effect or the level left
In short: (§1)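 Fasted Wistar rats of both sexes (150–200 g), given compound orally as a suspension in 5% arabic gum in saline. One hour later, 1% carrageenan (1 mg/paw) injected subplantar into one hind paw, saline into the other. Volumes measured by glass plethysmometer at 3 h. Edema taken as the carrageenan-minus-saline paw difference, expressed as % inhibition vs vehicle. n = 8–10.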

Rattus norvegicus [2] = experiment: Antiinflammatory activity against arachidonic acid-induced ear edema in Wistar rat; format: functional, organism-based
Rattus norvegicus [3] = experiment: Antiinflammatory activity in po dosed Wistar rat assessed as inhibition of carrageenan-induced paw edema volume administered 1 hrs prior to carrageenan challenge measured after 3 hrs; format: functional; in short: as §1
[4] = biological target: T1, Prostaglandin G/H synthase 2 (Homo sapiens, UniProt P35354); experiment: Inhibition of COX2 in LPS-stimulated human whole blood assessed as TXB2 production by enzyme immunoassay; format: tissue-based
T1 sequence (P35354 whole entry): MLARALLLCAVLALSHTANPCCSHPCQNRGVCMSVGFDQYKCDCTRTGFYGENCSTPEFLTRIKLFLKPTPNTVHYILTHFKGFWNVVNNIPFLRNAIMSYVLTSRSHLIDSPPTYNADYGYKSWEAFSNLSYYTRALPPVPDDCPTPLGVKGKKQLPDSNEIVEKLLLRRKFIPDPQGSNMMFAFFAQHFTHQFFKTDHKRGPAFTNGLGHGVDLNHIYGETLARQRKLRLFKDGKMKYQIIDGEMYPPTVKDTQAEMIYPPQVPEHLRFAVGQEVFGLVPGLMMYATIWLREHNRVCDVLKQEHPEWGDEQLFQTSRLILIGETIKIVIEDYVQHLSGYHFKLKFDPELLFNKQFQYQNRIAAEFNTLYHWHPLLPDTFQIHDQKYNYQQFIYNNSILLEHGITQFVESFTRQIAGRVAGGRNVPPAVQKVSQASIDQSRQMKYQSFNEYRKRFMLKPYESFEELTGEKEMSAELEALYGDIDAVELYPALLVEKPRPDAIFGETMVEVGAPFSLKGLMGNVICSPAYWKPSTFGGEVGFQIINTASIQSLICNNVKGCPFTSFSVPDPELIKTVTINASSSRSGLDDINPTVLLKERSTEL

Mus musculus [5] = experiment: Antinociceptive activity against formalin-induced pain in mouse assessed as inhibition of paw licking response during inflammatory phase at 300 umol/kg, po measured 15 to 30 mins after formalin injection; format: functional; set-up: scale not given: the % may be the effect or the level left
In short: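 Mice received 20 µL of 2.5% formalin subplantar in the hind paw. The inflammatory (second) phase was recorded 15–30 min after injection.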

Mus musculus [6] = experiment: Antinociceptive activity in mouse assessed as inhibition of acetic acid-induced constrictions at 300 umol/kg, po; format: functional; set-up: scale not given: the % may be the effect or the level left
Rattus norvegicus [7] = experiment: Antihyperalgesic activity in Wistar rat assessed as inhibition of carrageenan-induced thermal hyperalgesia at 300 umol/kg, po by hotplate test; format: functional, organism-based
In short: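 Fasted Wistar rats of both sexes (150–200 g), dosed orally with 300 µmol/kg as a suspension in 5% arabic gum in saline (vehicle controls). Carrageenan 1% (1 mg/paw) injected subplantar 1 h later. Hot plate held at 51 °C, cut-off 20 s. Left hind paw withdrawal latency read at 0, 30, 60, 120, 180 and 240 min post-challenge. Hyperalgesia taken as the latency drop from time 0. n = 8 per group.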

[8] = biological target: Prostaglandin G/H synthase 1 (Homo sapiens, UniProt P23219); experiment: Inhibition of COX1 in human whole blood assessed as TXB2 production by enzyme immunoassay; format: tissue-based
Chain of Prostaglandin G/H synthase 1 (P23219 whole entry): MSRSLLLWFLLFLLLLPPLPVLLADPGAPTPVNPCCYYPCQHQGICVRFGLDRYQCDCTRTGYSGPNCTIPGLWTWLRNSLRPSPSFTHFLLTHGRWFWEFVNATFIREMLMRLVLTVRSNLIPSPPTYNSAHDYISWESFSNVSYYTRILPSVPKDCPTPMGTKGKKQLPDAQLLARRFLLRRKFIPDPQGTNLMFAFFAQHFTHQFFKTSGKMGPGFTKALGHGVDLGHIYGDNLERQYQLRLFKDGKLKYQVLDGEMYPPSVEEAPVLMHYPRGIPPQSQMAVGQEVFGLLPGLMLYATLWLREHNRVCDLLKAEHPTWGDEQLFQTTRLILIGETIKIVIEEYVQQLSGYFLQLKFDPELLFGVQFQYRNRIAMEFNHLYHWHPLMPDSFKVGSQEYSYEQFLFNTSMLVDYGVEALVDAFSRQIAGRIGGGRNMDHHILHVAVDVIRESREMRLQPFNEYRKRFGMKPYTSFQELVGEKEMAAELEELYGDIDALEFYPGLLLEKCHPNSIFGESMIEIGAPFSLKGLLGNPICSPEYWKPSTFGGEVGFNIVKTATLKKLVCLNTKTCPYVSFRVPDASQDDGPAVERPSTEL

Structure (SMILES): O=C(N/N=C/c1cccs1)c1ccc2c(c1)OCO2
Activity (Rattus norvegicus [1]): 29.7%

IC50 [4]: 10.2 µM
IC50 [8]: 4.1 µM
Structure (SMILES): CS(=O)(=O)Nc1cc2c(cc1C(=O)N/N=C/c1ccccc1)OCO2
Activity (Rattus norvegicus [2]): Active
ED50 (Rattus norvegicus [3]): 97.8 µmol/kg
Activity (Mus musculus [5]): 48.7%
Activity (Mus musculus [6]): 70%
Activity (Rattus norvegicus [7]): Active
Activity (Rattus norvegicus [1]): 59.6%

Structure (SMILES): CS(=O)(=O)Nc1cc2c(cc1C(=O)N/N=C/c1cccs1)OCO2
Activity (Rattus norvegicus [1]): 36%

Structure (SMILES): CS(=O)(=O)Nc1cc2c(cc1C(=O)N/N=C/c1ccco1)OCO2
Activity (Rattus norvegicus [1]): 37.9%

Structure (SMILES): CS(=O)(=O)Nc1ccc([N+](=O)[O-])cc1Oc1ccccc1 [NIMESULIDE]
Activity (Mus musculus [5]): 58.5%
Activity (Rattus norvegicus [1]): 57.5%
